Laboratory results reported in ChEMBL document CHEMBL1149639, “Anti-tumor agents 255: novel glycyrrhetinic acid-dehydrozingerone conjugates as cytotoxic agents” (2007).
The source made the active and inactive calls. The calls are words filed in the database; no cut-off is given here.

Key:
Assay type in all cases: functional
[1] = tested on: ZR-75-1; experiment: Cytotoxicity against human ZR751 cells; details: for EC50: read-out: ED50 (the source's name)
Outline: (§1)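 Sulforhodamine B assay after Rubinstein et al. Cells grown at 37 °C, humidified 5% CO2, in RPMI-1640 with 10% (v/v) FBS and 100 μg/mL kanamycin. Seeding density set per line to give final A562 of 1-2.5. Stocks in DMSO, final DMSO <1% (v/v). Two-day drug exposure, absorbance at 562 nm. ED50 (50% absorbance reduction vs untreated) interpolated from dose-response. Tests in duplicate.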

[2] = tested on: KB; experiment: Cytotoxicity against human KB cells; details: for EC50: read-out: ED50 (the source's name); outline: as §1
[3] = tested on: 1A9; experiment: Cytotoxicity against human 1A9 cells; details: for EC50: read-out: ED50 (the source's name); outline: as §1
[4] = tested on: HCT-8; experiment: Cytotoxicity against human HCT8 cells; details: read-out: ED50 (the source's name); outline: as §1
[5] = tested on: A549; experiment: Cytotoxicity against human A549 cells; details: for EC50: read-out: ED50 (the source's name); outline: as §1
[6] = tested on: LNCaP; experiment: Cytotoxicity against human LN-Cap cells; details: read-out: ED50 (the source's name); outline: as §1
[7] = tested on: DU-145; experiment: Cytotoxicity against human DU145 cells; details: read-out: ED50 (the source's name); outline: as §1
[8] = (§2) Cytotoxicity against human KB-VIN cells; details: KBVIN, read-out: ED50 (the source's name); outline: as §1
[9] = tested on: PC-3; experiment: Cytotoxicity against human PC3 cells; details: read-out: ED50 (the source's name); outline: as §1
[10] = (§3) Cytotoxicity against human KB-VIN cells by sulforhodamine B assay; details: KBVIN, read-out: ED50 (the source's name); outline: as §1
[11] = tested on: KB; experiment: Cytotoxicity against human KB cells by sulforhodamine B assay; details: for EC50: read-out: ED50 (the source's name); outline: as §1
[12] = tested on: KB-VIN; experiment: as §3; outline: as §1
[13] = tested on: KB-VIN; experiment: as §2; outline: as §1

Row | SMILES | EC50 [1] | EC50 [2] | EC50 [3] | EC50 [4] | EC50 [5] | EC50 [6] | EC50 [7] | EC50 [8] | EC50 [9] | EC50 [10] | EC50 [11] | Activity [12] | Activity [11] | Activity [1] | Activity [5] | Activity [13] | Activity [3] | Activity [2]
1 | CCOc1cc(/C=C/C(C)=O)ccc1OC(=O)[C@@]1(C)CC[C@]2(C)CC[C@]3(C)C(=CC(=O)[C@@H]4[C@@]5(C)CC[C@H](O)C(C)(C)[C@@H]5CC[C@]43C)[C@@H]2C1 | 5.2 µM | 1.8 µM | 1.1 µM | 2.7 µM | 1.7 µM | 1.1 µM | 5.8 µM | 1.7 µM | 3.3 µM | – | – | – | – | – | – | – | – | –
2 | C[C@H]1[C@H](C)CC[C@]2(C(=O)O)CC[C@]3(C)C(=CC[C@@H]4[C@@]5(C)CC[C@H](O)C(C)(C)[C@@H]5CC[C@]43C)[C@H]12 [URSOLIC ACID] | – | – | – | – | – | – | – | – | – | 8.1 µM | 8.3 µM | – | – | – | – | – | – | –
3 | CCOc1cccc(/C=C/C(C)=O)c1OC(=O)[C@@]1(C)CC[C@]2(C)CC[C@]3(C)C(=CC(=O)[C@@H]4[C@@]5(C)CC[C@H](O)C(C)(C)[C@@H]5CC[C@]43C)[C@@H]2C1 | 8.8 µM | 2.9 µM | 1.8 µM | 4.9 µM | 3 µM | 6.8 µM | > 15 µM | 13.2 µM | 3.5 µM | – | – | – | – | – | – | – | – | –
4 | COc1ccc(/C=C/C(C)=O)c(OC(=O)[C@@]2(C)CC[C@]3(C)CC[C@]4(C)C(=CC(=O)[C@@H]5[C@@]6(C)CC[C@H](O)C(C)(C)[C@@H]6CC[C@]54C)[C@@H]3C2)c1 | > 15 µM | 6.2 µM | 5.9 µM | 2.6 µM | 15.5 µM | 1.9 µM | > 15 µM | > 15 µM | 7.4 µM | – | – | – | – | – | – | – | – | –
5 | COc1cccc(/C=C/C(C)=O)c1OC(=O)[C@@]1(C)CC[C@]2(C)CC[C@]3(C)C(=CC(=O)[C@@H]4[C@@]5(C)CC[C@H](O)C(C)(C)[C@@H]5CC[C@]43C)[C@@H]2C1 | 3 µM | 0.8 µM | 0.8 µM | 1.9 µM | 2.2 µM | 2.8 µM | 3.6 µM | 2.8 µM | 1.1 µM | – | – | – | – | – | – | – | – | –
6 | CC1(C)CC[C@]2(C(=O)O)CC[C@]3(C)C(=CC[C@@H]4[C@@]5(C)CC[C@H](O)C(C)(C)[C@@H]5CC[C@]43C)[C@@H]2C1 | – | – | – | – | – | – | – | – | – | – | – | inactive | inactive | – | – | – | – | –
7 | CC1(C)[C@@H](O)CC[C@]2(C)[C@H]3C(=O)C=C4[C@@H]5C[C@@](C)(C(=O)O)CC[C@]5(C)CC[C@@]4(C)[C@]3(C)CC[C@@H]12 [ENOXOLONE] | – | > 21 µM | > 21 µM | 19.5 µM | – | > 21 µM | > 21 µM | > 21 µM | > 21 µM | – | – | inactive | inactive | inactive | inactive | – | – | –
8 | COc1cccc(/C=C/C(=O)c2ccccc2)c1OC(=O)[C@@]1(C)CC[C@]2(C)CC[C@]3(C)C(=CC(=O)[C@@H]4[C@@]5(C)CC[C@H](O)C(C)(C)[C@@H]5CC[C@]43C)[C@@H]2C1 | > 14 µM | 9.9 µM | 13.3 µM | > 14 µM | > 14 µM | 14.1 µM | > 14 µM | – | 14.1 µM | – | – | – | – | – | – | inactive | – | –
9 | COc1ccc(/C=C/C(=O)c2ccccc2)c(OC(=O)[C@@]2(C)CC[C@]3(C)CC[C@]4(C)C(=CC(=O)[C@@H]5[C@@]6(C)CC[C@H](O)C(C)(C)[C@@H]6CC[C@]54C)[C@@H]3C2)c1 | – | > 14 µM | – | > 14 µM | – | > 14 µM | 13 µM | > 14 µM | > 14 µM | – | – | – | – | inactive | inactive | – | inactive | –
10 | CC(=O)/C=C/c1cccc(F)c1OC(=O)[C@@]1(C)CC[C@]2(C)CC[C@]3(C)C(=CC(=O)[C@@H]4[C@@]5(C)CC[C@H](O)C(C)(C)[C@@H]5CC[C@]43C)[C@@H]2C1 | 2.7 µM | 3 µM | 1.3 µM | 2.2 µM | 3.2 µM | 4.4 µM | 2.7 µM | 8.7 µM | 1.6 µM | – | – | – | – | – | – | – | – | –
11 | COc1cc(/C=C/C(C)=O)ccc1O [DEHYDROZINGERONE] | > 52 µM | – | 33.9 µM | > 52 µM | > 52 µM | 51 µM | > 52 µM | – | > 52 µM | – | – | inactive | inactive | – | – | inactive | – | inactive
12 | COc1ccc(/C=C/C(C)=O)cc1OC(=O)[C@@]1(C)CC[C@]2(C)CC[C@]3(C)C(=CC(=O)[C@@H]4[C@@]5(C)CC[C@H](O)C(C)(C)[C@@H]5CC[C@]43C)[C@@H]2C1 | 1.9 µM | 0.9 µM | 1.6 µM | 2 µM | 2.8 µM | 6.5 µM | 9.9 µM | 1.9 µM | 2.8 µM | – | – | – | – | – | – | – | – | –
13 | COc1ccc(/C=C/C(=O)c2ccccc2)cc1OC(=O)[C@@]1(C)CC[C@]2(C)CC[C@]3(C)C(=CC(=O)[C@@H]4[C@@]5(C)CC[C@H](O)C(C)(C)[C@@H]5CC[C@]43C)[C@@H]2C1 | – | – | > 14 µM | > 14 µM | – | 14.1 µM | > 14 µM | – | 14.1 µM | – | – | – | – | inactive | inactive | inactive | – | inactive
14 | COc1cc(/C=C/C(C)=O)ccc1OC(=O)[C@]12CCC(C)(C)C[C@H]1C1=CC[C@@H]3[C@@]4(C)CC[C@H](O)C(C)(C)[C@@H]4CC[C@@]3(C)[C@]1(C)CC2 | – | – | – | – | – | – | – | – | – | – | – | inactive | inactive | – | – | – | – | –
15 | COc1cc(/C=C/C(C)=O)ccc1OC(=O)[C@]12CC[C@@H](C)[C@H](C)[C@H]1C1=CC[C@@H]3[C@@]4(C)CC[C@H](O)C(C)(C)[C@@H]4CC[C@@]3(C)[C@]1(C)CC2 | – | – | – | – | – | – | – | – | – | – | 10.5 µM | inactive | – | – | – | – | – | –
16 | COc1cc(/C=C/C(C)=O)ccc1OC(=O)[C@@]1(C)CC[C@]2(C)CC[C@]3(C)C(=CC(=O)[C@@H]4[C@@]5(C)CC[C@H](O)C(C)(C)[C@@H]5CC[C@]43C)[C@@H]2C1 | 2.8 µM | 1.6 µM | 0.9 µM | 1.7 µM | 2 µM | 0.6 µM | 3.1 µM | 2.5 µM | 1.4 µM | 2.8 µM | 1.7 µM | – | – | – | – | – | – | –
17 | COc1cccc2c1C(=O)c1c(O)c3c(c(O)c1C2=O)C[C@@](O)(C(=O)CO)C[C@@H]3O[C@H]1C[C@H](N)[C@H](O)[C@H](C)O1 [DOXORUBICIN] | 0.04 µM | 0.1 µM | 0.02 µM | 1.2 µM | 0.18 µM | 0.04 µM | 0.15 µM | 4.97 µM | 0.26 µM | – | – | – | – | – | – | – | – | –
18 | COc1cc(/C=C/C(=O)c2ccccc2)ccc1OC(=O)[C@@]1(C)CC[C@]2(C)CC[C@]3(C)C(=CC(=O)[C@@H]4[C@@]5(C)CC[C@H](O)C(C)(C)[C@@H]5CC[C@]43C)[C@@H]2C1 | – | – | > 14 µM | > 14 µM | > 14 µM | > 14 µM | > 14 µM | – | > 14 µM | – | – | – | – | inactive | – | inactive | – | inactive
